Assay outcomes deposited in PubChem BioAssay by The Scripps Research Institute Molecular Screening Center.
This is a sample that favours compounds with a hit; in the whole collection about 3.1% have one here.
GPR7 antagonist – human neuropeptides B/W receptor 1 antagonism | P48145 | GPR7-expressing cells, fluorescence antagonist assay | inhibition, % at 4.4 µM | hit rate 1.1% among 290,000; in the data active = inhibition above about 16%, passing the limit was not always enough;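 also: cells stimulated with the agonist NPW; 0% = agonist with vehicle and 100% = vehicle without agonist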
Target sequence (P48145 whole entry, looked up): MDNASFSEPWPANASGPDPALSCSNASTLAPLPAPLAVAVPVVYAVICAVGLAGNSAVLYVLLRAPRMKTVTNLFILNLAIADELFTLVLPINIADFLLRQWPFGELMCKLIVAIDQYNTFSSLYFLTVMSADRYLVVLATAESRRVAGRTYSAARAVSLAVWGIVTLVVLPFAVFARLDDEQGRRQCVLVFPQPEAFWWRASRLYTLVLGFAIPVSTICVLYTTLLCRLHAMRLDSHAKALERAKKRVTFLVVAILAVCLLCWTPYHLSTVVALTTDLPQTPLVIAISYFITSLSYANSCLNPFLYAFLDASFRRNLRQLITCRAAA
CHO parental Ca – signal in parental CHO cells, OX1R antagonist counter-screen. inhibition, % at 5.6 µM. parental CHO-K1, ATP-induced calcium, Fluo-8 fluorescence. hit rate 0.63% among 330,000;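 active = inhibition above that plate's mean sample inhibition plus 3 SD, cut at about 26% in these data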;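 also: 0% = ATP-challenged DMSO wells and 100% = DMSO wells without ATP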
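Test system: untransfected parental CHO cell line. Compound: one dose, 5.6 µM nominal. Detection: intracellular calcium via Fluo-8 no-wash fluorescent dye. Measure: % inhibition. Benchmarks: ATP-challenged DMSO wells low, unchallenged DMSO wells high.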
OX1R antag-1 – blocks the human orexin 1 receptor | O43613 | CHO/OX1R cells, Fluo-8 calcium fluorescence, orexin A | inhibition, % at 5 µM | hit rate 0.43% among 330,000 | AID 434989;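 active = inhibition above its plate's threshold, mean inhibition of all tested compounds on the plate plus 3 SD, cut at about 37% in these data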;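 also: 0% = orexin A challenge wells and 100% = SB-334867-A antagonist wells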
OX1R antag-2 – blocks the human orexin 1 receptor. OX1R-expressing cells, FRET antagonist read-out. inhibition, % at 6.6 µM. hit rate 1.8% among 330,000. AID 485270; in the data active = inhibition mostly above about 38%, no sharp cut-off; inactive = mostly below about 40%;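 also: 0% = agonist challenge alone and 100% = reference antagonist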
GalR3 antagonist – human GalR3 antagonism. HEK293 GalR3-CNG cAMP membrane potential fluorescence; galR3 body fused to GalR1 C-terminus. inhibition, % at 3 µM. O60755. hit rate 0.44% among 360,000. AID 651719;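 active = inhibition above the screen-wide average plus 3 SD, cut at about 13% in these data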;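 also: forskolin and galanin both at EC90 stimulate the cells; cAMP rise reported by CNG channel membrane potential dye signal; 0% = forskolin plus galanin with DMSO and 100% = forskolin alone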
Target sequence (O60755 1-299 limits assumed): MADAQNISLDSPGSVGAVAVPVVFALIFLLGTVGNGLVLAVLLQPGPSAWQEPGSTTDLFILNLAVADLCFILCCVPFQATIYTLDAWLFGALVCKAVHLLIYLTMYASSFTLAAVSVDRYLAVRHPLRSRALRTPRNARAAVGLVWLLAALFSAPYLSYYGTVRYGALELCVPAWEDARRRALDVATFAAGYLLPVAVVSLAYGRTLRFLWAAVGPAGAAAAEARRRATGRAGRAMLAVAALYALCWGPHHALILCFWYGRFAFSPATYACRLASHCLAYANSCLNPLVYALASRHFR
OX1R HTRF conf – confirmation of human orexin 1 receptor antagonists, HTRF format. shares compounds with OX1R antag-2. OX1R-expressing cells, HTRF antagonist assay. inhibition, % at 6.6 µM. hit rate 49% among 1,800; in the data active = inhibition above about 55%;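 also: CHO cells expressing OX1R stimulated with orexin A at about EC80; 0% = agonist challenge alone and 100% = reference antagonist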
CHO-K1 HTRF – counter-screen for OX1R antagonists: effect in parental CHO-K1 cells; shares compounds with OX1R antag-2; HTRF counterscreen; inhibition, % at 6.6 µM; hit rate 48% among 1,800; AID 493232; in the data active = inhibition above about 17%;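 also: 0% = agonist challenge with vehicle and 100% = vehicle alone without agonist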
Numbers without * were called inactive; x = not tested or not shown.

SMILES	GPR7 antagonist	CHO parental Ca	OX1R antag-1	OX1R antag-2	GalR3 antagonist	OX1R HTRF conf	CHO-K1 HTRF
O=C(O)c1ccc(-c2cccc(-c3nn4c(=O)cc(N5CCNCC5)nc4s3)c2)cc1	x	x	x	x	0	x	x
Cn1c(O)c(N=NC(=O)c2ccco2)c2ccccc21	-10	-28	-9	166*	-1	83*	53*
CCOC(=O)c1cc2c(=O)n3ccccc3nc2n(CCOC)c1=NC(=O)c1ccncc1	1	-12	-17	80*	-3	58*	52*
Cc1nn2c3ccccc3nc2c2ccccc12	-9	-11	25	88*	-3	83*	-12
CCOC(=O)c1cc2c(=O)n3ccccc3nc2n(CCCOC)c1=NC(=O)C(C)(C)C	3	-21	-41	84*	2	21	27*
CC(C)Oc1ccc(F)cc1-c1cc(C(=O)NCc2ccc(F)cc2)[nH]n1	x	x	x	x	-4	x	x
O=C(NC(Cc1c[nH]c2ccccc12)C(=O)Nc1ccc(F)cc1)c1cccs1 (stereo not drawn)	-4	-4	-12	8	2	x	x
O=c1cc[nH]c2ccc([N+](=O)[O-])cc12	3	-13	1	122*	-4	51	61*
Cc1ccc(C(=O)N2CCC[C@@H]2C(=O)N2CCC[C@@H]2C(=O)NCc2ccccc2)cc1	x	x	x	x	-5	x	x
CC1CC1C(=O)OCC(=O)NC(=O)c1ccc(C(C)(C)C)cc1 (stereo not drawn)	x	-7	-22	10	-1	x	x
Cc1c(Nc2ccc3nonc3c2[N+](=O)[O-])c(=O)n(-c2ccccc2)n1C	-8	-18	-32	195*	5	53	87*
O=C(CC1Nc2ccccc2NC1=O)NCC1COc2ccccc2O1 (stereo not drawn)	10	-16	23	79*	x	65*	-1
COCCn1c(SCC(=O)Nc2nc3ccccc3s2)nnc1-c1ccoc1C	-11	-20	-9	81*	0	37	3
COc1ccccc1CCn1cnc(-c2ccc(Br)cc2)c1CC(C)C	x	x	x	x	-5	x	x
Cc1ccc(NC(=O)c2ccncc2)cc1[N+](=O)[O-]	-1	-17	-1	105*	-2	32	32*
CC(=O)O[C@H]1C[C@@H](n2cnc3c(Cl)ncnc32)[C@@H]2OC(C)(C)O[C@@H]21	x	x	x	x	-6	x	x
CCN(CC(=O)Nc1ccccc1C(F)(F)F)C(=O)CCc1nc2ccccc2c(=O)[nH]1	-7	-9	13	82*	-5	46	-1
O=C(COCCOCC(=O)N(c1ccccn1)C1CCCCC1)N(c1ccccn1)C1CCCCC1	8	-22	-42	14	0	x	x
Cc1cc2c(cc1S(=O)(=O)N1CCN(c3ccc(Cl)cc3)CC1)OCCN2C	-2	2	-23	-7	x	x	x
Cc1ccc(Oc2c(C(N)=O)cc([N+](=O)[O-])cc2[N+](=O)[O-])cc1	1	-3	-3	105*	2	80*	76*
O=[N+]([O-])c1ccc(-[n+]2nc(-c3ccccc3)nn2-c2ccccc2)cc1	-10	-3	-2	81*	-13	53	79*
O=C(NCc1ccccc1)[C@H]1CCCN1C(=O)[C@H]1CCCN1C(=O)c1ccc(F)cc1F	x	x	x	x	-5	x	x
CCn1c(Cn2nnc(-c3ccccc3)n2)nnc1SCC(=O)Nc1ccc(C(C)=O)cc1	-13	-30	-13	11	-5	x	x
[O-][n+]1c2ccccc2[n+]([O-])c2cc(O)ccc21	-20	-4	-13	92*	-7	63*	111*
COc1ccc(-c2nc(C#N)c(NCCc3ccccc3)o2)cc1OC	-9	-18	-24	33	4	x	x
SMILES	GPR7 antagonist	CHO parental Ca	OX1R antag-1	OX1R antag-2	GalR3 antagonist	OX1R HTRF conf	CHO-K1 HTRF
O=c1/c(=C/c2ccc([N+](=O)[O-])cc2)sc2n1CCCN=2	13	-3	-9	169*	-2	61*	84*
OC[C@@H]1CN(Cc2cccc(C(F)(F)F)c2)C[C@H](n2cnc3c(NCc4ccco4)ncnc32)O1	x	x	x	x	-6	x	x
COc1c(C)cc(C(=O)C2CCCN(C(=O)c3cccc(-n4cccn4)c3)C2)cc1C (stereo not drawn)	-22	-9	-8	89*	1	81*	3
Cc1ccc(C(=O)c2c(C)oc3c2C(=O)C(=O)c2ccccc2-3)cc1	13	-31	-7	135*	x	70*	27*
O=C(CCCN1C(=O)C2CCCCN2C1=O)N1CCN(c2ccc([N+](=O)[O-])cc2)CC1 (stereo not drawn)	-12	-6	-11	79*	-2	27	25*
CC(=O)c1ccc(N2CCN(C(=O)c3ccc4c(=O)[nH]c5c(C(=O)NC6CCCC6)sc(=S)n5c4c3)CC2)cc1	x	x	x	x	-2	x	x
COc1ccc(C(=O)C(=O)N2CCC(c3ccccc3)CC2)cn1	x	x	x	x	-2	x	x
O=C(O)Cc1csc2ccccc12	8	-10	-7	-3	-3	x	x
Cc1cc(C)n2[nH]c(=O)c(N=Nc3ccc(S(N)(=O)=O)cc3)c2n1	3	-5	-13	88*	3	57*	85*
Cn1c(N)c(C(=O)COC(=O)c2ccc([N+](=O)[O-])o2)c(=O)n(C)c1=O	1	-11	-11	105*	10	31	55*
Fc1ccc(-c2nc3c4ccccc4ccn3c2CC2CCCCC2)cc1	x	x	x	x	-7	x	x
O=C(N/N=C/c1ccccn1)c1cc([N+](=O)[O-])cc([N+](=O)[O-])c1	9	13	16	91*	-6	59*	42*
Cc1cccnc1-n1c(CCN2C(=O)c3ccccc3C2=O)nc2ccccc2c1=O	-2	-19	25	92*	0	85*	2
O=C(COc1ncnc2cc([N+](=O)[O-])ccc12)NCc1ccc2c(c1)OCO2	-11	-10	-17	81*	-1	34	45*
CN(C)c1ccc(-c2nnc(-c3cccs3)o2)cc1	3	-20	7	84*	-7	88*	14
CCOC(=O)C1Nc2ccccc2C2C(O)C(O)CC12 (stereo not drawn)	x	-12	-12	83*	-1	27	20*
CC(C)[C@@H](C)/C=C/[C@@H](C)[C@H]1CC[C@@H]2[C@]1(C)CCC1[C@]23C=C[C@]2(C[C@@H](O)CC[C@]12C)N(c1cnccn1)O3 (stereo partly drawn)	x	x	x	x	-5	x	x
O=C(CCC(=O)NNC(=O)c1ccc([N+](=O)[O-])cc1)NCc1ccccc1	-3	-12	-18	91*	0	33	39*
CC1CN(C(=O)/C=C/c2ccc([N+](=O)[O-])s2)CC(C)O1 (stereo not drawn)	-5	-34	-26	126*	-4	65*	75*
COc1ccc(CCN2Cc3c(N)cccc3C2=O)cc1OC	-3	-4	-7	-5	-10	x	x
CC(C)C[C@H](NC(=O)N1CCOCC1)C(=O)N1CCC[C@H]1C(=O)NCc1ccccc1	x	x	x	x	-7	x	x
O=C(CN(Cc1ccco1)C(=O)Cn1nnc(-c2ccc(F)cc2)n1)NC1CCCC1	10	-3	-19	15	3	x	x
